Results reported in ChEMBL document CHEMBL2163332 (J Med Chem, 2012).
Active and inactive are the calls of the source. No cut-off for these calls is given here.

Target: T1, Mu-type opioid receptor (Homo sapiens, UniProt P35372)
Assay: Agonist activity at human FLAG-tagged mu opioid receptor expressed in HEK293 cells assessed as induction of ERK1/2 phosphorylation at 1 pM after 10 mins by Western blot analysis
Assay type: functional, cell-based
Settings: not given
Summary of the method: (§1)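 Stable HEK293 line with FLAG-tagged MOR, in 12-well plates and serum-starved 16 h, then exposed to peptide at various concentrations for 10 min at 37 °C. Lysis in RIPA with 10 μM PMSF and phosphatase inhibitors. 20 μg protein run on 10% SDS-PAGE, blotted to PVDF and probed for phospho-ERK1/2 (Thr202/Tyr204) and total ERK1/2 (1:1000), ECL detection; at least three independent experiments.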

T1 sequence (P35372 whole entry): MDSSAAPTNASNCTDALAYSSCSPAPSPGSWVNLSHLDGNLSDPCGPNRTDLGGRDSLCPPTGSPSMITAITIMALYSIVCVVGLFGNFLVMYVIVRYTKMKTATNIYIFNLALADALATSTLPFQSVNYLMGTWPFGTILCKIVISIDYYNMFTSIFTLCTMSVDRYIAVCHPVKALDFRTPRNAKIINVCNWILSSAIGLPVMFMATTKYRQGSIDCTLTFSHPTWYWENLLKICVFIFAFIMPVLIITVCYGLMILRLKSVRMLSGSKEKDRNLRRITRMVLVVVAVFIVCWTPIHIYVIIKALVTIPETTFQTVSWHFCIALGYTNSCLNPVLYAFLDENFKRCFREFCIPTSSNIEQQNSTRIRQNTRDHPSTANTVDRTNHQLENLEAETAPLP

SMILES	Activity
C=C(C(N)=O)[C@@H](NC(=O)[C@H](Cc1c[nH]c2ccccc12)NC(=O)[C@@H]1CCCN1C(=O)[C@@H](N)Cc1ccc(O)cc1)c1ccccc1	Active
C=C(C(N)=O)[C@@H](NC(=O)[C@H](Cc1c[nH]c2ccccc12)NC(=O)[C@@H]1CCCN1C(=O)[C@@H](N)Cc1ccc(O)cc1)c1ccco1	Active
C=C(C(N)=O)[C@@H](NC(=O)[C@H](Cc1c[nH]c2ccccc12)NC(=O)[C@@H]1CCCN1C(=O)[C@@H](N)Cc1ccc(O)cc1)c1ccoc1	Active

System: not listed separately
Assay: Selectivity ratio of Ki for Myc-tagged delta opioid receptor to Ki for FLAG-tagged mu opioid receptor
Settings: not given

SMILES	Ratio Ki
C=C(C(N)=O)[C@@H](NC(=O)[C@H](Cc1c[nH]c2ccccc12)NC(=O)[C@@H]1CCCN1C(=O)[C@@H](N)Cc1ccc(O)cc1)c1ccccc1	105000
C=C(C(N)=O)[C@@H](NC(=O)[C@H](Cc1c[nH]c2ccccc12)NC(=O)[C@@H]1CCCN1C(=O)[C@@H](N)Cc1ccc(O)cc1)c1ccco1	226000
C=C(C(N)=O)[C@@H](NC(=O)[C@H](Cc1c[nH]c2ccccc12)NC(=O)[C@@H]1CCCN1C(=O)[C@@H](N)Cc1ccc(O)cc1)c1ccoc1	186000

Target: T1, Mu-type opioid receptor
Assay: Displacement of [3H]DAMGO from FLAG-tagged mu opioid receptor expressed in HEK293 cells after 60 mins by liquid scintillation counter
Assay type: cell-based
Settings: not given

SMILES	Ki
C=C(C(N)=O)[C@@H](NC(=O)[C@H](Cc1c[nH]c2ccccc12)NC(=O)[C@@H]1CCCN1C(=O)[C@@H](N)Cc1ccc(O)cc1)c1ccccc1	0.535 nM
C=C(C(N)=O)[C@@H](NC(=O)[C@H](Cc1c[nH]c2ccccc12)NC(=O)[C@@H]1CCCN1C(=O)[C@@H](N)Cc1ccc(O)cc1)c1ccco1	0.221 nM
C=C(C(N)=O)[C@@H](NC(=O)[C@H](Cc1c[nH]c2ccccc12)NC(=O)[C@@H]1CCCN1C(=O)[C@@H](N)Cc1ccc(O)cc1)c1ccoc1	0.274 nM

Target: T1, Mu-type opioid receptor
Assay: Agonist activity at human FLAG-tagged mu opioid receptor expressed in HEK293 cells assessed as induction of ERK1/2 phosphorylation at 10 nM after 10 mins by Western blot analysis
Assay type: functional, cell-based
Settings: not given
Summary of the method: as §1

SMILES	Activity
C=C(C(N)=O)[C@@H](NC(=O)[C@H](Cc1c[nH]c2ccccc12)NC(=O)[C@@H]1CCCN1C(=O)[C@@H](N)Cc1ccc(O)cc1)c1ccccc1	Active
C=C(C(N)=O)[C@@H](NC(=O)[C@H](Cc1c[nH]c2ccccc12)NC(=O)[C@@H]1CCCN1C(=O)[C@@H](N)Cc1ccc(O)cc1)c1ccco1	Active
C=C(C(N)=O)[C@@H](NC(=O)[C@H](Cc1c[nH]c2ccccc12)NC(=O)[C@@H]1CCCN1C(=O)[C@@H](N)Cc1ccc(O)cc1)c1ccoc1	Active

System: not listed separately
Assay: Half life in mouse brain homogenates
Assay type: ADME, tissue-based
Settings: brain homogenate
Summary of the method: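 Peptide incubated at 37 °C in twice-washed 15% mouse brain membrane homogenate, final protein 2.1 mg/mL in 50 mM Tris, pH 7.4. Aliquots centrifuged 13000g, 15 min, 4 °C, filtered 0.22 μm and analysed by C18 RP-HPLC (acetonitrile/water, 0.05% TFA). Half-life from pseudo-first-order disappearance kinetics; at least three experiments.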

SMILES	half-life
C=C(C(N)=O)[C@@H](NC(=O)[C@H](Cc1c[nH]c2ccccc12)NC(=O)[C@@H]1CCCN1C(=O)[C@@H](N)Cc1ccc(O)cc1)c1ccccc1	1.04 h
C=C(C(N)=O)[C@@H](NC(=O)[C@H](Cc1c[nH]c2ccccc12)NC(=O)[C@@H]1CCCN1C(=O)[C@@H](N)Cc1ccc(O)cc1)c1ccco1	1.43 h
C=C(C(N)=O)[C@@H](NC(=O)[C@H](Cc1c[nH]c2ccccc12)NC(=O)[C@@H]1CCCN1C(=O)[C@@H](N)Cc1ccc(O)cc1)c1ccoc1	1.47 h

Target: Delta-type opioid receptor (Homo sapiens, UniProt P41143)
Assay: Displacement of [3H]DPDPE from Myc-tagged delta opioid receptor expressed in HEK293 cells after 60 mins by liquid scintillation counter
Assay type: cell-based
Settings: not given

Delta-type opioid receptor (Homo sapiens, UniProt P41143), sequence (P41143 whole entry): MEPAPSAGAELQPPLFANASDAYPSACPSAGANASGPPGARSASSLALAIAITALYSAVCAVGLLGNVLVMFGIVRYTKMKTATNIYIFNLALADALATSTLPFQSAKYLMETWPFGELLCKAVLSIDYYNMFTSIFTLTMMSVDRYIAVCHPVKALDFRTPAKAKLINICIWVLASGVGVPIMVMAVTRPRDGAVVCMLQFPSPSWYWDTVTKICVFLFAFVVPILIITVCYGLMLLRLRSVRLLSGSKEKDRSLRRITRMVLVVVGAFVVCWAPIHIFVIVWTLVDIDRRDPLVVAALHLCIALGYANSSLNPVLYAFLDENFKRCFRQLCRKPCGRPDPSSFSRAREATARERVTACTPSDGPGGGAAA

SMILES	Ki
C=C(C(N)=O)[C@@H](NC(=O)[C@H](Cc1c[nH]c2ccccc12)NC(=O)[C@@H]1CCCN1C(=O)[C@@H](N)Cc1ccc(O)cc1)c1ccccc1	56000 nM
C=C(C(N)=O)[C@@H](NC(=O)[C@H](Cc1c[nH]c2ccccc12)NC(=O)[C@@H]1CCCN1C(=O)[C@@H](N)Cc1ccc(O)cc1)c1ccco1	50000 nM
C=C(C(N)=O)[C@@H](NC(=O)[C@H](Cc1c[nH]c2ccccc12)NC(=O)[C@@H]1CCCN1C(=O)[C@@H](N)Cc1ccc(O)cc1)c1ccoc1	50900 nM

Target: Delta-type opioid receptor (Mus musculus, UniProt P32300)
Assay: Agonist activity at delta opioid receptor in Kunming mouse vas deferens assessed as inhibition of electrically-stimulated muscle contraction
Assay type: functional, tissue-based
Settings: not given

Delta-type opioid receptor (Mus musculus, UniProt P32300), sequence (P32300 whole entry): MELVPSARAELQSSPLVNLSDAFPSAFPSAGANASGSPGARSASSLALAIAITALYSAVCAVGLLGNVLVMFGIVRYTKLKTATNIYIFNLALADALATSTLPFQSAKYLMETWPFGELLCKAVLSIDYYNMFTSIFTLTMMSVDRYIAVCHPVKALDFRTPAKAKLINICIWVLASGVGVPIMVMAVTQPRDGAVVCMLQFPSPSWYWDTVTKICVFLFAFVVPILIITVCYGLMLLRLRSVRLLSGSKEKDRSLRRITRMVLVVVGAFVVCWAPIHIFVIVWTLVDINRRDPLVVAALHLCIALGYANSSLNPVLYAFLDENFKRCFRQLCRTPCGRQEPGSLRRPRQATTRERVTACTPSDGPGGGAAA

SMILES	IC50
C=C(C(N)=O)[C@@H](NC(=O)[C@H](Cc1c[nH]c2ccccc12)NC(=O)[C@@H]1CCCN1C(=O)[C@@H](N)Cc1ccc(O)cc1)c1ccccc1	7.53 nM
C=C(C(N)=O)[C@@H](NC(=O)[C@H](Cc1c[nH]c2ccccc12)NC(=O)[C@@H]1CCCN1C(=O)[C@@H](N)Cc1ccc(O)cc1)c1ccco1	15.8 nM
C=C(C(N)=O)[C@@H](NC(=O)[C@H](Cc1c[nH]c2ccccc12)NC(=O)[C@@H]1CCCN1C(=O)[C@@H](N)Cc1ccc(O)cc1)c1ccoc1	10.2 nM

System: Mus musculus
Assay: Antinociceptive activity in Kunming mouse assessed as inhibition of heat-induced tail flick at 0.67 to 20 nmol/kg, icv
Assay type: functional, organism-based
Settings: TDE = time-dependent effect
Summary of the method: (§2)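 Male Kunming mice (18−22 g), peptide or saline given icv; tail immersed in 50 ± 0.2 °C water and withdrawal latency recorded; only mice with baseline latency about 3−5 s used. Readings at 5, 10, 15, 20, 30, 40, 50 and 60 min post-injection; 10−15 mice per group. Naloxone 2 mg/kg ip 10 min before icv dosing for antagonism. ED50 with 95% confidence limits by graded dose−response.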

SMILES	inhibition
C=C(C(N)=O)[C@@H](NC(=O)[C@H](Cc1c[nH]c2ccccc12)NC(=O)[C@@H]1CCCN1C(=O)[C@@H](N)Cc1ccc(O)cc1)c1ccccc1	tde
C=C(C(N)=O)[C@@H](NC(=O)[C@H](Cc1c[nH]c2ccccc12)NC(=O)[C@@H]1CCCN1C(=O)[C@@H](N)Cc1ccc(O)cc1)c1ccco1	tde
C=C(C(N)=O)[C@@H](NC(=O)[C@H](Cc1c[nH]c2ccccc12)NC(=O)[C@@H]1CCCN1C(=O)[C@@H](N)Cc1ccc(O)cc1)c1ccoc1	tde

Target: T1, Mu-type opioid receptor
Assay: Agonist activity at mu opioid receptor expressed in HEK293 cells assessed as inhibition of forskolin-induced cAMP accumulation after 30 mins by liquid scintillation counter relative to control
Assay type: functional, cell-based
Settings: not given
Summary of the method: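 MOR-expressing HEK293 cells seeded at 80% confluence the day before, washed with serum-free medium, preincubated 10 min at 37 °C with 1 mM IBMX, then peptide (5 × 10−11 to 5 × 10−5 M) with 50 μM forskolin added for 30 min at 37 °C. Lysis in 0.2 N HCl, neutralisation, cAMP measured by competition with [3H]cAMP for PKA (≥2 h, 4 °C) and charcoal separation; scintillation counting.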

SMILES	Emax
C=C(C(N)=O)[C@@H](NC(=O)[C@H](Cc1c[nH]c2ccccc12)NC(=O)[C@@H]1CCCN1C(=O)[C@@H](N)Cc1ccc(O)cc1)c1ccccc1	97.9%
C=C(C(N)=O)[C@@H](NC(=O)[C@H](Cc1c[nH]c2ccccc12)NC(=O)[C@@H]1CCCN1C(=O)[C@@H](N)Cc1ccc(O)cc1)c1ccco1	97.1%
C=C(C(N)=O)[C@@H](NC(=O)[C@H](Cc1c[nH]c2ccccc12)NC(=O)[C@@H]1CCCN1C(=O)[C@@H](N)Cc1ccc(O)cc1)c1ccoc1	98.7%

System: Mus musculus
Assay: Antinociceptive activity in icv dosed Kunming mouse assessed as inhibition of heat-induced tail flick after 5 to 60 mins
Assay type: functional
Settings: not given
Summary of the method: as §2

SMILES	inhibition
C=C(C(N)=O)[C@@H](NC(=O)[C@H](Cc1c[nH]c2ccccc12)NC(=O)[C@@H]1CCCN1C(=O)[C@@H](N)Cc1ccc(O)cc1)c1ccccc1	Dose-dependent effect
C=C(C(N)=O)[C@@H](NC(=O)[C@H](Cc1c[nH]c2ccccc12)NC(=O)[C@@H]1CCCN1C(=O)[C@@H](N)Cc1ccc(O)cc1)c1ccco1	Dose-dependent effect
C=C(C(N)=O)[C@@H](NC(=O)[C@H](Cc1c[nH]c2ccccc12)NC(=O)[C@@H]1CCCN1C(=O)[C@@H](N)Cc1ccc(O)cc1)c1ccoc1	Dose-dependent effect

Same assay, conditions: central

SMILES	ED50
C=C(C(N)=O)[C@@H](NC(=O)[C@H](Cc1c[nH]c2ccccc12)NC(=O)[C@@H]1CCCN1C(=O)[C@@H](N)Cc1ccc(O)cc1)c1ccccc1	0.00233 µmol/kg
C=C(C(N)=O)[C@@H](NC(=O)[C@H](Cc1c[nH]c2ccccc12)NC(=O)[C@@H]1CCCN1C(=O)[C@@H](N)Cc1ccc(O)cc1)c1ccco1	0.00142 µmol/kg
C=C(C(N)=O)[C@@H](NC(=O)[C@H](Cc1c[nH]c2ccccc12)NC(=O)[C@@H]1CCCN1C(=O)[C@@H](N)Cc1ccc(O)cc1)c1ccoc1	0.00155 µmol/kg

System: Mus musculus
Assay: Antinociceptive activity in naloxone treated Kunming mouse assessed as inhibition of heat-induced tail flick at 20 nmol/kg, icv after 10 mins post naloxone treatment
Assay type: functional, organism-based
Settings: not given
Summary of the method: as §2

SMILES	inhibition
C=C(C(N)=O)[C@@H](NC(=O)[C@H](Cc1c[nH]c2ccccc12)NC(=O)[C@@H]1CCCN1C(=O)[C@@H](N)Cc1ccc(O)cc1)c1ccccc1	inactive
C=C(C(N)=O)[C@@H](NC(=O)[C@H](Cc1c[nH]c2ccccc12)NC(=O)[C@@H]1CCCN1C(=O)[C@@H](N)Cc1ccc(O)cc1)c1ccco1	inactive
C=C(C(N)=O)[C@@H](NC(=O)[C@H](Cc1c[nH]c2ccccc12)NC(=O)[C@@H]1CCCN1C(=O)[C@@H](N)Cc1ccc(O)cc1)c1ccoc1	inactive

Target: T1, Mu-type opioid receptor
Assay: Agonist activity at human FLAG-tagged mu opioid receptor expressed in HEK293 cells assessed as induction of ERK1/2 phosphorylation after 10 mins by Western blot analysis
Assay type: functional, cell-based
Settings: not given
Summary of the method: as §1

SMILES	Activity
C=C(C(N)=O)[C@@H](NC(=O)[C@H](Cc1c[nH]c2ccccc12)NC(=O)[C@@H]1CCCN1C(=O)[C@@H](N)Cc1ccc(O)cc1)c1ccccc1	Dose-dependent effect
C=C(C(N)=O)[C@@H](NC(=O)[C@H](Cc1c[nH]c2ccccc12)NC(=O)[C@@H]1CCCN1C(=O)[C@@H](N)Cc1ccc(O)cc1)c1ccco1	Dose-dependent effect
C=C(C(N)=O)[C@@H](NC(=O)[C@H](Cc1c[nH]c2ccccc12)NC(=O)[C@@H]1CCCN1C(=O)[C@@H](N)Cc1ccc(O)cc1)c1ccoc1	Dose-dependent effect

Target: Delta-type opioid receptor (Mus musculus) (UniProt P32300)
Assay: Agonist activity at delta opioid receptor in Kunming mouse vas deferens assessed as inhibition of electrically-stimulated muscle contraction in presence of delta opioid receptor antagonist naltrindole
Assay type: functional, tissue-based
Settings: not given

Delta-type opioid receptor (Mus musculus), sequence (P32300 whole entry): as above

SMILES	inhibition
C=C(C(N)=O)[C@@H](NC(=O)[C@H](Cc1c[nH]c2ccccc12)NC(=O)[C@@H]1CCCN1C(=O)[C@@H](N)Cc1ccc(O)cc1)c1ccccc1	inactive
C=C(C(N)=O)[C@@H](NC(=O)[C@H](Cc1c[nH]c2ccccc12)NC(=O)[C@@H]1CCCN1C(=O)[C@@H](N)Cc1ccc(O)cc1)c1ccco1	inactive
C=C(C(N)=O)[C@@H](NC(=O)[C@H](Cc1c[nH]c2ccccc12)NC(=O)[C@@H]1CCCN1C(=O)[C@@H](N)Cc1ccc(O)cc1)c1ccoc1	inactive

Target: Mu-type opioid receptor (Cavia porcellus, UniProt P97266)
Assay: Agonist activity at mu opioid receptor in guinea pig ileum assessed as inhibition of electrically-stimulated muscle contraction
Assay type: functional, tissue-based
Settings: not given

Mu-type opioid receptor (Cavia porcellus, UniProt P97266), sequence (P97266 whole entry): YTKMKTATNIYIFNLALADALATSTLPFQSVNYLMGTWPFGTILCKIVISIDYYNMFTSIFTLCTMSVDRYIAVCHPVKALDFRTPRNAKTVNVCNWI

SMILES	IC50
C=C(C(N)=O)[C@@H](NC(=O)[C@H](Cc1c[nH]c2ccccc12)NC(=O)[C@@H]1CCCN1C(=O)[C@@H](N)Cc1ccc(O)cc1)c1ccccc1	6.81 nM
C=C(C(N)=O)[C@@H](NC(=O)[C@H](Cc1c[nH]c2ccccc12)NC(=O)[C@@H]1CCCN1C(=O)[C@@H](N)Cc1ccc(O)cc1)c1ccco1	2.92 nM
C=C(C(N)=O)[C@@H](NC(=O)[C@H](Cc1c[nH]c2ccccc12)NC(=O)[C@@H]1CCCN1C(=O)[C@@H](N)Cc1ccc(O)cc1)c1ccoc1	3.94 nM

Target: T1, Mu-type opioid receptor
Assay: Agonist activity at mu opioid receptor expressed in HEK293 cells assessed as inhibition of forskolin-induced cAMP accumulation after 30 mins by liquid scintillation counter
Assay type: functional, cell-based
Settings: not given

SMILES	EC50	inhibition
C=C(C(N)=O)[C@@H](NC(=O)[C@H](Cc1c[nH]c2ccccc12)NC(=O)[C@@H]1CCCN1C(=O)[C@@H](N)Cc1ccc(O)cc1)c1ccccc1	0.16 nM	Dose-dependent effect
C=C(C(N)=O)[C@@H](NC(=O)[C@H](Cc1c[nH]c2ccccc12)NC(=O)[C@@H]1CCCN1C(=O)[C@@H](N)Cc1ccc(O)cc1)c1ccco1	0.0334 nM	Dose-dependent effect
C=C(C(N)=O)[C@@H](NC(=O)[C@H](Cc1c[nH]c2ccccc12)NC(=O)[C@@H]1CCCN1C(=O)[C@@H](N)Cc1ccc(O)cc1)c1ccoc1	0.0342 nM	Dose-dependent effect
